Data reported in ChEMBL document CHEMBL1909519, “L-Proline anchored multicomponent synthesis of novel pyrido[2,3-a]carbazoles; investigation of in vitro antimicrobial, antioxidant, cytotoxicity and structure activity relationship studies” (Eur J Med Chem, 2011).
In brackets after ≈: the same amount, converted by molar mass. Activity calls are given as the source filed them. The calls are words filed in the database; no cut-off is given here.

What was measured:
Klebsiella pneumoniae [1] = experiment: Antibacterial activity against Klebsiella pneumoniae at 100 ug/ml after 24 hrs by agar disk diffusion assay; type: functional; details: read-out: DIZ
Outline: (§1)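 Gram-negative clinical isolates (PSG Hospital, Coimbatore) tested by agar well diffusion on nutrient agar. Compounds dissolved in DMSO at 0 (control), 25, 50, 75, 100; DMSO was the negative control and ciprofloxacin ([…]) the positive control. Incubation 37 ± 2 °C for 24 h, then inhibition zone diameter measured in mm.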

SK-OV-3 = experiment: Cytotoxicity against human SKOV3 cells up to 50 ug/ml after 48 hrs by SRB assay; type: functional, cell-based
Outline: (§2)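 Cells in RPMI-1640 with 10% heat-inactivated FBS, 1 mM NaHCO3, 2 mM L-glutamine, 37 °C, 5% CO2; seeded (B16F10 5 × 10⁴ cells/mL, others 1 × 10⁵ cells/mL), 24 h, then compounds in DMSO at 1.56–50 for 48 h, triplicate wells. TCA fixation, SRB staining 30 min, tris extraction, OD 520 nm; IC50 by linear regression, mean ± SD of three independent experiments; cisplatin positive control.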

B16-F10 [2] = experiment: Cytotoxicity against mouse B16F10 cells up to 50 ug/ml after 48 hrs by SRB assay; type: functional, cell-based; outline: as §2
Klebsiella pneumoniae [3] = experiment: Antibacterial activity against Klebsiella pneumoniae after 24 hrs by agar disk diffusion assay; type: functional; outline: as §1
Aspergillus niger [4] = experiment: Antifungal activity against Aspergillus niger at 100 ug/ml after 48 hrs by agar disk diffusion assay; type: functional; details: read-out: DIZ
Outline: (§3)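 Fungal isolates (PSG Hospital, Coimbatore) grown on Sabouraud dextrose agar; agar well diffusion with compounds in DMSO at 0 (control), 25, 50, 75, 100. DMSO negative control, fluconazole ([…]) positive control. Plates held 28 ± 2 °C for 48 h; zone of inhibition diameter recorded in mm.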

Escherichia coli [5] = experiment: Antibacterial activity against Escherichia coli after 24 hrs by agar disk diffusion assay; type: functional; outline: as §1
Aspergillus niger [6] = experiment: Antifungal activity against Aspergillus niger after 48 hrs by agar disk diffusion assay; type: functional; outline: as §3
Enterococcus faecalis [7] = experiment: Antibacterial activity against Enterococcus faecalis after 24 hrs by agar disk diffusion assay; type: functional
Outline: (§4)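 Agar well diffusion on nutrient agar against Gram-positive clinical isolates (PSG Hospital, Coimbatore). Compounds in DMSO tested at 0 (control), 25, 50, 75, 100; DMSO as solvent and negative control; ciprofloxacin ([…]) as positive control. Plates incubated 37 ± 2 °C, 24 h; zone of inhibition diameter read in mm.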

[8] = tested on: Radical scavenging activity; experiment: Antioxidant activity assessed as DPPH radical scavenging activity after 30 mins by micro plate reader; type: functional
Outline: (§5)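 DPPH assay: various compound concentrations brought to volume with ethanol, mixed with 0.1 mM ethanolic DPPH alongside vitamin C standard; shaken 30 min at 24 °C, absorbance read at 517 nm; concentration giving 50% decrease determined.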

Staphylococcus aureus [9] = experiment: Antibacterial activity against Staphylococcus aureus at 100 ug/ml after 24 hrs by agar disk diffusion assay; type: functional; details: read-out: DIZ; outline: as §4
Candida albicans [10] = experiment: Antifungal activity against Candida albicans at 100 ug/ml after 48 hrs by agar disk diffusion assay; type: functional; details: read-out: DIZ; outline: as §3
Escherichia coli [11] = experiment: Antibacterial activity against Escherichia coli at 100 ug/ml after 24 hrs by agar disk diffusion assay; type: functional; details: read-out: DIZ; outline: as §1
Staphylococcus aureus [12] = experiment: Antibacterial activity against Staphylococcus aureus after 24 hrs by agar disk diffusion assay; type: functional; outline: as §4
Candida albicans [13] = experiment: Antifungal activity against Candida albicans after 48 hrs by agar disk diffusion assay; type: functional; outline: as §3
A549 = experiment: Cytotoxicity against human A549 cells up to 50 ug/ml after 48 hrs by SRB assay; type: functional, cell-based; outline: as §2
Enterococcus faecalis [14] = experiment: Antibacterial activity against Enterococcus faecalis at 100 ug/ml after 24 hrs by agar disk diffusion assay; type: functional; details: read-out: DIZ; outline: as §4
[15] = Cytotoxicity against human SK-MEL-12 cells up to 50 ug/ml after 48 hrs by SRB assay; type: functional, cell-based; outline: as §2
HCT-15 [16] = experiment: Cytotoxicity against human HCT15 cells up to 50 ug/ml after 48 hrs by SRB assay; type: functional, cell-based; outline: as §2
Enterococcus faecalis [17] = experiment: Antibacterial activity against Enterococcus faecalis at 50 ug/ml after 24 hrs by agar disk diffusion assay; type: functional; details: read-out: DIZ; outline: as §4
Staphylococcus aureus [18] = experiment: Antibacterial activity against Staphylococcus aureus at 50 ug/ml after 24 hrs by agar disk diffusion assay; type: functional; details: read-out: DIZ; outline: as §4
Candida albicans [19] = experiment: Antifungal activity against Candida albicans at 50 ug/ml after 48 hrs by agar disk diffusion assay; type: functional; details: read-out: DIZ; outline: as §3
B16-F10 [20] = experiment: Cytotoxicity against mouse B16F10 cells after 48 hrs by SRB assay; type: functional, cell-based; details: B16-F10, 48 h; outline: as §2
Aspergillus niger [21] = experiment: Antifungal activity against Aspergillus niger at 50 ug/ml after 48 hrs by agar disk diffusion assay; type: functional; details: read-out: DIZ; outline: as §3
[22] = tested on: Radical scavenging activity; experiment: Antioxidant activity assessed as DPPH radical scavenging activity upto 600 mg/ml after 30 mins by micro plate reader; type: functional; outline: as §5
HCT-15 [23] = experiment: Cytotoxicity against human HCT15 cells after 48 hrs by SRB assay; type: functional, cell-based; details: HCT-15, 48 h; outline: as §2
Klebsiella pneumoniae [24] = experiment: Antibacterial activity against Klebsiella pneumoniae at 50 ug/ml after 24 hrs by agar disk diffusion assay; type: functional; details: read-out: DIZ; outline: as §1
Escherichia coli [25] = experiment: Antibacterial activity against Escherichia coli at 50 ug/ml after 24 hrs by agar disk diffusion assay; type: functional; details: read-out: DIZ; outline: as §1
Aspergillus niger [26] = experiment: Antifungal activity against Aspergillus niger at 30 ug/ml after 48 hrs by agar disk diffusion assay; type: functional; details: read-out: DIZ
Outline: (§6)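 Agar well diffusion on Sabouraud dextrose agar; fungal strains obtained from a hospital. Compounds dissolved in DMSO, with DMSO as negative control and fluconazole ([…]) as positive control. Plates incubated at 28 ± 2 °C for 48 h. Activity taken as the diameter of the inhibition zone, in mm.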

Candida albicans [27] = experiment: Antifungal activity against Candida albicans AT 30 ug/ml after 48 hrs by agar disk diffusion assay; type: functional; details: read-out: DIZ; outline: as §6
Enterococcus faecalis [28] = experiment: Antibacterial activity against Enterococcus faecalis at 30 ug/ml after 24 hrs by agar disk diffusion assay; details: read-out: DIZ
Escherichia coli [29] = experiment: Antibacterial activity against Escherichia coli at 30 ug/ml after 24 hrs by agar disk diffusion assay; details: read-out: DIZ
Klebsiella pneumoniae [30] = experiment: Antibacterial activity against Klebsiella pneumoniae at 30 ug/ml after 24 hrs by agar disk diffusion assay; details: read-out: DIZ
Staphylococcus aureus [31] = experiment: Antibacterial activity against Staphylococcus aureus at 30 ug/ml after 24 hrs by agar disk diffusion assay; details: read-out: DIZ

| Structure (SMILES) | IC50 (SK-OV-3) | MIC (Klebsiella pneumoniae [3]) [µg/mL] | MIC (Escherichia coli [5]) [µg/mL] | MIC (Aspergillus niger [6]) [µg/mL] | MIC (Enterococcus faecalis [7]) [µg/mL] | MIC (Staphylococcus aureus [12]) [µg/mL] | MIC (Candida albicans [13]) [µg/mL] | IC50 (A549) | IC50 [15] | other results |
| --- | --- | --- | --- | --- | --- | --- | --- | --- | --- | --- |
| CCOC(=O)c1c(N)nc2c(c1-c1ccccc1)CCc1c-2[nH]c2ccc(C)cc12 | Not Active | 100 (≈ 252 µM) | 100 (≈ 252 µM) | > 100 | 100 (≈ 252 µM) | 100 (≈ 252 µM) | > 100 | Not Active | Not Active | zone of inhibition at 100 µg/mL (Klebsiella pneumoniae [1]): 16 mm; IC50 (B16-F10 [2]): Not Active; zone of inhibition at 100 µg/mL (Aspergillus niger [4]): 4 mm; IC50 [8]: 300.84 µg/mL (≈ 757 µM); zone of inhibition at 100 µg/mL (Staphylococcus aureus [9]): 14 mm; zone of inhibition at 100 µg/mL (Candida albicans [10]): 2 mm; zone of inhibition at 100 µg/mL (Escherichia coli [11]): 13 mm; zone of inhibition at 100 µg/mL (Enterococcus faecalis [14]): 15 mm; IC50 (HCT-15 [16]): Not Active |
| Cc1ccc2[nH]c3c(c2c1)CCc1c-3nc(N)c(C#N)c1-c1ccc(N(C)C)cc1 | Not Active | 50 (≈ 127 µM) | 50 (≈ 127 µM) | > 100 | 50 (≈ 127 µM) | 50 (≈ 127 µM) | > 100 | Not Active | Not Active | zone of inhibition at 50 µg/mL (Enterococcus faecalis [17]): 19 mm; zone of inhibition at 50 µg/mL (Staphylococcus aureus [18]): 17 mm; zone of inhibition at 50 µg/mL (Candida albicans [19]): 9 mm; IC50 (B16-F10 [20]): 34.6 µg/mL (≈ 87.9 µM); zone of inhibition at 50 µg/mL (Aspergillus niger [21]): 5 mm; Activity [22]: inactive; IC50 (HCT-15 [23]): 43.5 µg/mL (≈ 111 µM); zone of inhibition at 50 µg/mL (Klebsiella pneumoniae [24]): 18 mm; zone of inhibition at 50 µg/mL (Escherichia coli [25]): 17 mm |
| OC(Cn1cncn1)(Cn1cncn1)c1ccc(F)cc1F [FLUCONAZOLE] | – | – | – | 12.5 (≈ 40.8 µM) | – | – | 12.5 (≈ 40.8 µM) | – | – | zone of inhibition at 30 µg/mL (Aspergillus niger [26]): 19 mm; zone of inhibition at 30 µg/mL (Candida albicans [27]): 22 mm |
| O=C(O)c1cn(C2CC2)c2cc(N3CCNCC3)c(F)cc2c1=O [CIPROFLOXACIN] | – | 12.5 (≈ 37.7 µM) | 12.5 (≈ 37.7 µM) | – | 12.5 (≈ 37.7 µM) | 12.5 (≈ 37.7 µM) | – | – | – | zone of inhibition at 30 µg/mL (Enterococcus faecalis [28]): 29 mm; zone of inhibition at 30 µg/mL (Escherichia coli [29]): 27 mm; zone of inhibition at 30 µg/mL (Klebsiella pneumoniae [30]): 30 mm; zone of inhibition at 30 µg/mL (Staphylococcus aureus [31]): 28 mm |
